Source: PubChem BioAssay (several laboratories)
UPR XBP1 act: activators of adaptive XBP1 UPR arm, primary screen, cell-based, CHO-XBP1 luciferase reporter, luminescence, uHTS; 330,000 compounds, 0.33% hits; IRE1-XBP1 UPR activation; percent of tunicamycin response, DMSO as zero; activation, % at 20 µM; AID 463104, 2010;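 active means versus positive control, 20 µM dose yields 30% or more activation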;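 further: 100% = tunicamycin at 10 µg/mL and 0% = DMSO only wells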
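Assay system: CHO-XBP1 luciferase reporter cells; Schedule: 6 h treatment, 37 °C; Detection: glow luminescence from Steady-Glo reagent; Benchmarks: high control tunicamycin 10 µg/mL final, low control DMSO vehicle only.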
B2AR ag: beta2AR agonists driving receptor internalization, primary screen, cell-based, FAP fluorogen, flow cytometry | Beta-2 adrenergic receptor (Homo sapiens), P07550 | Am2.2-beta2AR cells | response, % (test concentration not listed) | 340,000 compounds, 0.43% hits | AID 504454, 2011;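 active means response above a set limit, near 3 SD of response in nonfluorescent compounds, cut at about 42% in these data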
CHOP inhibitor: inhibitors of CHOP promoter induction, primary screen, cell-based, unfolded protein response, luciferase reporter | CHO-K1 CHOP-promoter luciferase, tunicamycin-induced, 15-18 h | inhibition, % at 10 µM | 220,000 compounds, 3.8% hits;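 active means compounds that reduced the stress-induced luciferase reporter signal by more than about 70% of percent inhibition, limit read from the data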;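 further: 0% = tunicamycin plus vehicle and 100% = wells without tunicamycin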
Dynein cargo inh: inhibitors of GR-EGFP nuclear translocation, primary screen, dynein cargo transport inhibitor project, imaging, high-content, 3617.4 mouse cells. AID 1381, 2008. test concentration mostly 20 µM; stimulated with dexamethasone, 1 µM; stronger effect = lower value. z-score, hits read low. 220,000 compounds, 0.47% hits;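 active means plate z-score of nuclear minus cytoplasmic receptor signal below a set negative limit, without overly bright fluorescence or cell loss, cut at about -3.5 in these data, passing the limit was not always enough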;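 further: z-score of nuclear minus cytoplasmic ring GR-EGFP intensity difference per well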
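Buffer or medium: tet-free, stripped-serum medium; reagent: dexamethasone at 1.0 µM final, 30 min; incubation: 48 h induction, 1 h compound, 30 min dex at 37 °C; measured by: formaldehyde fixation, Hoechst nuclear stain, 10x automated fluorescence imaging; read-out: nuclear-to-cytoplasmic GR-EGFP distribution per well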
pCIP destab: p/CIP-EGFP fusion destabilizers, primary screen, fluorescence, F442A cells. 16 h. decrease of EGFP signal, % at 10 µM. 290,000 compounds, 0.01% hits. AID 1984, 2009;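 active means EGFP signal decrease of at least 30% at 10 µM or well 3 SD below plate mean, unless failing retest; inactive means the rest, including hits failing retest or dose response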
Target sequence (Q05BA5 1-1403): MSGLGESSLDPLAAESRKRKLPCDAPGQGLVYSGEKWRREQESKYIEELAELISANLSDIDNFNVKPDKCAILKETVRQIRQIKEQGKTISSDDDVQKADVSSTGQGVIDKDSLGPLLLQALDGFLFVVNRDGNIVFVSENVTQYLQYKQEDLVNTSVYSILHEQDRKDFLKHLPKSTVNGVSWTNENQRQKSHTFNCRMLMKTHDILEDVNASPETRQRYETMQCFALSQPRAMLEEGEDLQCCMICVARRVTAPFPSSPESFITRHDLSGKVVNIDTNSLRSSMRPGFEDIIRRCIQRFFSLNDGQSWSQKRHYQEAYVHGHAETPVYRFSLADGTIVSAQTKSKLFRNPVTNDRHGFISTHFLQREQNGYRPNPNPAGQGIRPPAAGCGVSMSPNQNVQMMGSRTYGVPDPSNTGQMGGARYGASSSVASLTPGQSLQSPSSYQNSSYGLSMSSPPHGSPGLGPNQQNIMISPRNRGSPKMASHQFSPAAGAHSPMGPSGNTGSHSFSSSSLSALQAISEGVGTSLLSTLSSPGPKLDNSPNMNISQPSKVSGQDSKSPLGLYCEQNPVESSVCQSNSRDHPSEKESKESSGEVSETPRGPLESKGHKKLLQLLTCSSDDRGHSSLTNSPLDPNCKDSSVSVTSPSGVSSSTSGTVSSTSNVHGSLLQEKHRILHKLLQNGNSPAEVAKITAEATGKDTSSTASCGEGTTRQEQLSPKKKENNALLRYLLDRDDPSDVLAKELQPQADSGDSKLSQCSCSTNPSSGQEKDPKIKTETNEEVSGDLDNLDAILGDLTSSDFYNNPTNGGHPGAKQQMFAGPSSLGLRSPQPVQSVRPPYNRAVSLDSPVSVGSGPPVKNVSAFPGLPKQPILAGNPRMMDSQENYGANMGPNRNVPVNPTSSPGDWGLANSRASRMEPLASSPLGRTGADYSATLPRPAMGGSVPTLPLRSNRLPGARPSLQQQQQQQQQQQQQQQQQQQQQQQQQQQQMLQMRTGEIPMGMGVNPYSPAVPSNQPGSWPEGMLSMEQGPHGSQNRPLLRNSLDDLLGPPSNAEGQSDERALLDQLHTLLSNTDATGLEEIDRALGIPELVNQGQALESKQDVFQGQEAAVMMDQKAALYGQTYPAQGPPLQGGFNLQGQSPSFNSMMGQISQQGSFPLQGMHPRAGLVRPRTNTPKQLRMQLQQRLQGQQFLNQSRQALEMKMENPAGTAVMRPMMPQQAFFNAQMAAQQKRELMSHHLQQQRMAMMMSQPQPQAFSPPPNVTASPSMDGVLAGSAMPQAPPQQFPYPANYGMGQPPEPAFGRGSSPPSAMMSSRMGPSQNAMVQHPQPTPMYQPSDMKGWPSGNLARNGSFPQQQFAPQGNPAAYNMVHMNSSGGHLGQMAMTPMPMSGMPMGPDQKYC
UPR CHOP act: activators of apoptotic CHOP UPR arm, primary screen, cell-based, CHO-CHOP luciferase reporter, luminescence, uHTS; UPR activation; percent of tunicamycin response over DMSO baseline; AID 449763, 2010; activation, % at 10 µM; 330,000 compounds, 0.34% hits;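 active means at 10 µM dose, activation of 40% or more, normalized to positive control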;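 further: 100% = tunicamycin at 10 µg/mL and 0% = DMSO alone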
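Assay system: CHO-CHOP cells, stable luciferase reporter of PERK-eIF2a-CHOP signalling / Buffer or medium: F12 plus 10% serum / Compound dosing: one dose, 10 µM in 0.5% DMSO / Times: 6 h compound treatment, 37 °C / Technique: luciferase luminescence / Read-out: % reporter activation, DMSO baseline versus tunicamycin full activation / Benchmarks: tunicamycin and DMSO controls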
Numbers without * were called inactive; x = not tested or not shown. The entries come from a sample that favours hits as a whole.

SMILES	UPR XBP1 act	B2AR ag	CHOP inhibitor	Dynein cargo inh	pCIP destab	UPR CHOP act
Cc1cc(NC(=O)c2ccc3c(c2)OCCO3)ccc1NC(=O)c1cc2ccccc2o1	3	26	24	0.45	-11	4
COc1ccc(-c2cc(-c3ccc(F)cc3)nc(N3CCN(C)CC3)n2)cc1	14	24	87*	-1.2	x	14
Cc1nc2cc(-c3ccccc3)sc2c(=O)n1N	-11	-20	74*	-0.017	2	-9
COc1ccc(-c2cc3cc(OC)c(OC)cc3cn2)cc1OC	8	-3	x	x	x	5
Cc1cnc(C(=O)N2CCN(c3ccc(C(F)(F)F)cn3)CC2)cn1	-2	4	6	-1.2	1	2
O=C(NC(=S)NC1CCCC1)c1ccccc1Br	4	-3	83*	0.38	3	4
CCCCCCCCCCCC(=O)NC(C(=O)OCC)C(O)c1cccc([N+](=O)[O-])c1 (stereo unspecified)	0	4	92*	0.47	2	3
COc1cccc2c1C(=O)O/C2=C/c1ccc2c(c1)OCO2	-10	22	85*	-3.3	-12	1
Cc1cc(C(=O)CSc2nnc(-c3ccc(F)cc3)o2)c(C)n1CC1CCCO1 (stereo unspecified)	-6	4	93*	-1.4	14	0
CC(C)[C@H](NC(=O)c1ccccc1Cl)C(=O)NC1CCCCCC1	1	-6	-1	0.56	-6	2
CC(C)CN(/C=N/c1sc2c(c1C#N)CCCCC2)CC(C)C	1	3	74*	-0.79	1	1
CCc1ccc(C(=O)N/N=C/c2cccc3ccccc23)nc1	3	-7	79*	0.57	-5	6
CC(C)OC(=O)c1c(NC(=O)Cn2cnc([N+](=O)[O-])n2)sc2c1CCCC2	-2	8	93*	-0.27	-9	1
CCCn1c(-c2nonc2N)nc2ccccc21	-1	10	32	1.4	5	-1
COc1ccc(Cl)cc1C(=O)NNC(=O)CN1C(=O)C2CC=CCC2C1=O (stereo unspecified)	-4	-8	-14	-1.3	-34	2
O=S(=O)(c1ccc(F)cc1)N1CC2CCCN2c2ccc(C(F)(F)F)cc21 (stereo unspecified)	0	10	75*	-0.77	-7	3
O=C1C=C(NCc2ccccc2)CCC1	-1	-9	-1	-0.22	2	-1
Cc1ccc(-n2[nH]c(C)c(C=Nc3ccc(Br)cn3)c2=O)cc1	4	-8	80*	-0.45	-4	1
C=CCn1c(=O)c2c3c(sc2n2c(Nc4ccc(C(=O)OCC)cc4)nnc12)CCCC3	8	18	88*	-0.54	5	4
CC1(c2ccc([N+](=O)[O-])cc2)CC(C)(C)N(C(=O)c2ccccc2)c2ccccc21 (stereo unspecified)	x	x	81*	0.46	-10	x
COc1ccc(NC(=O)COc2ccc(C(=O)OCC(=O)N(C(C)C)C(C)C)cc2OC)cc1	0	-1	-15	2.2	2	-1
CCOC(=O)c1c(NC(=O)C2C3C=CC(C3)C2C(=O)O)sc2c1CCC(CC)C2 (stereo unspecified)	-2	2	72*	0.057	-17	0
CCOC(=O)c1c(NC(=O)CC2Nc3cc(C)c(C)cc3NC2=O)sc(C)c1C (stereo unspecified)	-1	-7	74*	-0.91	-9	2
Cn1c(O)c(C2=c3ccccc3=NC2=O)[nH]c1=S	-1	-10	84*	-0.097	-1	1
COC(=O)CSc1nc2ccc(NC(=O)c3ccccc3C(=O)N3CCOCC3)cc2s1	1	17	-12	0.4	-18	-1
SMILES	UPR XBP1 act	B2AR ag	CHOP inhibitor	Dynein cargo inh	pCIP destab	UPR CHOP act
CCCCN1C(=O)C2Cc3c([nH]c4ccccc34)CN2C1=S (stereo unspecified)	-2	-226	80*	-2.7	-16	0
S=c1[nH]nc(C2CCCCC2)n1/N=C/c1ccc(Br)s1	3	-12	95*	-0.13	-2	-3
O=C(N/N=C/c1c[nH]c2ccccc12)c1cccc(Cl)c1	-1	4	x	x	1	6
Cc1cc(C(=O)CSc2nc3ccccc3c(=O)n2C)c(C)n1CC1CCCO1 (stereo unspecified)	x	x	74*	-1.1	-12	x
CC(=O)N1CCN(C(=O)c2cc(S(=O)(=O)N3CCN(c4ccccc4)CC3)ccc2Cl)CC1	-4	0	x	x	x	2
Cc1ccc(OCCn2cnc3c2c(=O)n(C)c(=O)n3C)cc1	-2	4	x	x	-9	0
COc1cccc([C@@H]2CC=C(C(=O)O)CN2S(=O)(=O)c2ccc(C)cc2)c1	-1	-1	x	x	x	0
COc1ccc(N2CCN(S(=O)(=O)CCNC(=O)COc3ccccc3C)CC2)cc1	-2	-3	x	x	x	0
CC(C)Sc1nc(N2CCOCC2)c2c3c(sc2n1)COC(C)(C)C3	2	-13	82*	-0.38	-4	1
Cc1ccc2cc(CCNC(=O)c3ccc(S(=O)(=O)N4CCOCC4)cc3)c(=O)[nH]c2c1	-2	4	x	x	-1	-1
Cc1ccc(N2C(=O)N(CC(=O)C(C)(C)C)c3ccccc3S2(=O)=O)cc1	x	x	-8	-0.22	-7	x
COc1ccc(-c2noc(CCCc3ccccc3)n2)cc1OC	4	-3	72*	0.48	-8	3
CN(C)CCN(C(=O)CCc1ccccc1)c1nc2c(F)cc(F)cc2s1	1	-9	71*	-0.25	5	2
C(=N\NC1=Nc2cccc3cccc1c23)/c1ccccn1	x	7	66	-1.5	33	x
O=C(NCC1COc2ccccc2O1)c1cccc(S(=O)(=O)N2CCOCC2)c1 (stereo unspecified)	0	1	x	x	x	-2
CCOc1ccc(-c2cc(CCCC(=O)NCc3cccnc3)no2)cc1	-1	-8	80*	0.5	-4	0
C=CC[C@H](CC(=O)N(CCO)Cc1ccccc1)C(=O)N[C@H](COC(=O)[C@@H](CC=C)CC(=O)OC(C)(C)C)Cc1c[nH]c2ccccc12	-4	2	x	x	x	7
Cc1cc(C=C2C(=O)c3ccccc3C2=O)c(C)n1-c1ccc(C(=O)O)cc1	1	-3	-3	0.77	-4	-1
